Laboratory results reported in ChEMBL document CHEMBL1140321, “Synthesis and biological evaluation of acyclic 3-[(2-hydroxyethoxy)methyl] analogues of antiviral furo- and pyrrolo[2,3-d]pyrimidine nucleosides” (J Med Chem, 2005).

Legend:
HEL [1] = assay: Concentration required to inhibit Varicella-Zoster virus (strain 07/1) induced cytopathogenicity in HEL cells by 50%; format: functional, cell-based; settings: Homo sapiens
HEL [2] = assay: Concentration required to inhibit human cytomegalovirus strain Davis induced cytopathogenicity in HEL cells by 50%; format: functional, cell-based
HEL [3] = assay: Concentration required to cause a microscopically visible alteration of cell morphology in HEL cells; format: functional; settings: Homo sapiens
HEL [4] = assay: Concentration required to inhibit Varicella-Zoster virus (strain OKA) induced cytopathogenicity in HEL cells by 50%; format: functional, cell-based; settings: Homo sapiens
HEL [5] = assay: Concentration required to inhibit herpes simplex virus type 1 induced cytopathogenicity in HEL cells by 50%; format: functional, cell-based; settings: Homo sapiens
HEL [6] = assay: Concentration required to inhibit cell proliferation in HEL cells by 50%; format: functional; settings: Homo sapiens
HEL [7] = assay: Concentration required to inhibit herpes simplex virus type 2 induced cytopathogenicity in HEL cells by 50%; format: functional, cell-based; settings: Homo sapiens
HEL [8] = assay: Concentration required to inhibit vesicular stomatitis virus induced cytopathogenicity in HEL cells by 50%; format: functional, cell-based; settings: Homo sapiens
CCRF-CEM [9] = assay: Concentration required to inhibit human immunodeficiency virus-2 (strain ROD) induced cytopathogenicity in CEM cells by 50%; format: functional, cell-based
Procedure, shortened: (§1)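 Human CEM cells (~3 × 10^5 cells/cm³) were infected with 100 CCID50/mL of HIV-1(IIIB) or HIV-2(ROD) and seeded into wells with compound dilutions. After 4 days at 37 °C, HIV-induced giant-cell formation was examined microscopically and EC50 was taken as the concentration giving 50% inhibition.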

HEL [10] = assay: Concentration required to inhibit human cytomegalovirus strain AD169 induced cytopathogenicity in HEL cells by 50%; format: functional, cell-based
HEL [11] = assay: Concentration required to inhibit vaccinia virus induced cytopathogenicity in HEL cells by 50%; format: functional, cell-based; settings: Homo sapiens
CCRF-CEM [12] = assay: Concentration required to inhibit human immunodeficiency virus-1 (strain IIIb) induced cytopathogenicity in CEM cells by 50%; format: functional, cell-based; procedure, shortened: as §1
HEL [13] = assay: Concentration required to inhibit HEL cell proliferation by 50%; format: functional; settings: Homo sapiens

Row | Compound | EC50 (HEL [1]) [µM] | EC50 (HEL [2]) [µM] | MCC (HEL [3]) [µM] | EC50 (HEL [4]) [µM] | EC50 (HEL [5]) [µM] | CC50 (HEL [6]) [µM] | EC50 (HEL [7]) [µM] | EC50 (HEL [8]) [µM] | EC50 (CCRF-CEM [9]) [µM] | EC50 (HEL [10]) [µM] | EC50 (HEL [11]) [µM] | EC50 (CCRF-CEM [12]) [µM] | CC50 (HEL [13]) [µM]
1 | CCCCc1cc2cn(COCCO)c(=O)nc2o1 | > 400 | > 400 | > 400 | ≥ 100 | > 400 | > 200 | > 400 | > 400 | > 250 | > 400 | > 400 | > 250 | –
2 | CCCCCCCCCCc1cc2cn(COCCO)c(O)nc-2n1 | 5.8 | 1.8 | 80 | 6.4 | > 16 | 32 | > 16 | > 16 | > 10 | 5.1 | > 16 | > 10 | –
3 | CCCCCCCc1cc2cn(COCCO)c(O)nc-2n1 | 156 | 400 | ≥ 400 | 149 | > 200 | 119 | > 200 | > 200 | > 250 | > 400 | > 200 | > 250 | –
4 | CCCCCCCc1cc2cn(COCCO)c(=O)nc2o1 | > 80 | > 80 | 400 | > 80 | > 200 | 140 | > 200 | > 200 | > 50 | > 80 | > 200 | > 50 | –
5 | O=c1[nH]c(=O)n([C@H]2C[C@H](O)[C@@H](CO)O2)cc1/C=C/Br [BRIVUDINE] | > 108 | > 100 | > 400 | 0.03 | 0.16 | ≥ 400 | 300 | > 500 | > 50 | > 100 | 60 | > 50 | –
6 | CCCCCCCC#Cc1cc2cn(COCCO)c(=O)nc2o1 | > 20 | > 20 | 200 | > 20 | > 40 | > 50 | > 40 | > 40 | > 10 | > 20 | > 40 | > 10 | –
7 | CCCCCCCCC#Cc1cc2cn(COCCO)c(=O)nc2o1 | 8.5 | 5.2 | ≥ 20 | > 5 | > 40 | 42 | > 40 | > 40 | > 10 | > 4 | > 40 | > 10 | –
8 | CCCCCCCCc1cc2cn(COCCO)c(O)nc-2n1 | > 16 | > 16 | 80 | > 16 | > 80 | 65 | > 80 | > 80 | > 50 | > 16 | > 80 | > 50 | –
9 | CCCCCc1cc2cn(COCCO)c(=O)nc2o1 | > 400 | > 400 | > 400 | > 400 | > 400 | > 200 | > 400 | > 400 | > 250 | > 400 | > 400 | > 50 | –
10 | OCCOCn1cc2ccnc-2nc1O | > 400 | > 400 | > 400 | > 400 | > 400 | > 200 | > 400 | > 400 | > 250 | > 400 | > 400 | > 250 | –
11 | CCCCCCCCCc1cc2cn(COCCO)c(=O)nc2o1 | 10 | > 400 | ≥ 16 | 41 | > 200 | ≥ 100 | > 200 | > 200 | > 250 | > 400 | > 200 | > 250 | –
12 | CCCCCCCCCCc1cc2cn(COCCO)c(=O)nc2o1 | > 80 | > 80 | 400 | > 80 | > 16 | > 200 | > 16 | > 16 | > 250 | > 400 | > 16 | > 250 | –
13 | CCCCCCc1cc2cn(COCCO)c(O)nc-2n1 | 151 | 253 | > 400 | 206 | > 80 | > 200 | > 80 | > 80 | > 50 | 400 | > 80 | > 50 | –
14 | CCCCCCCCCCCc1cc2cn(COCCO)c(O)nc-2n1 | 10 | > 16 | 80 | 16 | > 40 | 41 | > 40 | > 40 | > 10 | > 16 | > 40 | > 10 | –
15 | C#Cc1cn(COCCO)c(=O)[nH]c1=O | > 400 | > 400 | > 400 | > 400 | > 400 | – | > 400 | > 400 | > 250 | > 400 | > 400 | > 250 | > 200
16 | CCCCCCCCc1cc2cn(COCCO)c(=O)nc2o1 | > 16 | 10 | ≥ 80 | 11 | > 16 | > 200 | > 16 | > 16 | > 50 | 31 | > 16 | > 50 | –
17 | CCCCCCCCCc1cc2cn(COCCO)c(O)nc-2n1 | > 16 | > 16 | > 80 | > 16 | > 80 | – | > 80 | > 80 | > 50 | > 16 | > 80 | > 50 | –
18 | CCCCCCCCCC#Cc1cc2cn(COCCO)c(=O)nc2o1 | 7.1 | 5.2 | ≥ 20 | 2.6 | > 40 | > 50 | > 40 | > 40 | > 10 | > 4 | > 40 | > 10 | –
19 | CCCCCCC#Cc1cc2cn(COCCO)c(=O)nc2o1 | 100 | > 20 | > 200 | 100 | > 200 | > 50 | > 200 | > 200 | – | 40 | > 200 | > 50 | –
20 | CCCCCC#Cc1cc2cn(COCCO)c(=O)nc2o1 | > 50 | 58 | ≥ 100 | > 50 | > 200 | > 50 | > 200 | > 200 | > 50 | > 20 | > 200 | > 50 | –
21 | CCCCCc1cc2cn(COCCO)c(O)nc-2n1 | > 400 | > 400 | > 400 | > 400 | > 400 | > 200 | > 400 | > 400 | > 250 | > 400 | > 400 | > 250 | –
22 | O=c1nc2occc2cn1COCCO | > 400 | > 400 | > 400 | > 100 | > 400 | > 200 | > 400 | > 400 | > 250 | > 400 | > 400 | > 250 | –
23 | CCCCc1cc2cn(COCCO)c(O)nc-2n1 | > 400 | > 400 | > 400 | > 400 | > 400 | > 200 | > 400 | > 400 | > 250 | > 400 | > 400 | > 250 | –
24 | CCCCCCc1cc2cn(COCCO)c(=O)nc2o1 | 151 | > 80 | ≥ 400 | 173 | > 16 | > 200 | > 16 | > 16 | > 50 | > 80 | > 16 | > 50 | –
25 | CCCCCCCCCCCc1cc2cn(COCCO)c(=O)nc2o1 | > 16 | > 16 | 80 | > 16 | > 40 | 132 | > 40 | > 40 | > 250 | > 16 | > 40 | > 250 | –
26 | CCCCC#Cc1cc2cn(COCCO)c(=O)nc2o1 | > 50 | > 100 | > 100 | > 50 | > 200 | > 50 | > 200 | > 200 | > 50 | > 100 | > 200 | > 50 | –
